Active and inactive are the calls of the source. The rule behind the calls is not given here.
Key:
[1] = biological target: Aldo-keto reductase family 1 member B1 (Bos taurus) (UniProt P16116); test: Inhibition of aldose reductase activity in partially purified bovine lens preparation at 10e-5 M
Summary of the method: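 Partially purified bovine lens aldose reductase. Reduction of DL-glyceraldehyde substrate followed spectrophotometrically. Activity expressed as average inhibition at the tested concentrations, 1×10^-5, 1×10^-6, 1×10^-7 and 4×10^-6 M as printed; IC50 in M where given.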

Rattus norvegicus [2] = test: Tested for in vivo inhibition of galactitol accumulation in the sciatic nerve of galactose-fed rats at the dose of 0.5 (mg/kg/day); format: functional
Summary of the method: (§1)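 Rats were given a 20% galactose diet for 4 days, with the test compound administered in the diet. Sciatic nerve galactitol accumulation was measured, and activity is given as % inhibition at the stated daily dose (mg/kg/day). Values are mean ± SEM, n = 6 animals; p < 0.01 unless indicated. NS means no significant inhibition of polyol accumulation.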

Rattus norvegicus [3] = test: Tested for in vivo inhibition of galactitol accumulation in the sciatic nerve of galactose-fed rats at the dose of 0.9 (mg/kg/day); format: functional; summary of the method: as §1
Rattus norvegicus [4] = test: Tested for in vivo inhibition of galactitol accumulation in the lens of galactose-fed rats at the dose of 47 (mg/kg/day); NS=Not significant; format: functional, organism-based; conditions: Lens of camera-type eye
Rattus norvegicus [5] = test: Tested for in vivo inhibition of galactitol accumulation in the sciatic nerve of galactose-fed rats at the dose of 47 (mg/kg/day); format: functional; summary of the method: as §1
Rattus norvegicus [6] = test: Tested for in vivo inhibition of galactitol accumulation in the sciatic nerve of galactose-fed rats at the dose of 9.5 (mg/kg/day); format: functional
Summary of the method: (§2)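 Rats fed a 20% galactose diet for 4 days, with test compound given in the diet at the stated daily dose (mg/kg/day). Read-out is inhibition of galactitol (polyol) accumulation in sciatic nerve. Values are % inhibition, mean ± SEM of six animals; p < 0.01 unless marked (some p < 0.05). NS = no significant inhibition of polyol accumulation. Tolrestat was the reference standard.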

Rattus norvegicus [7] = test: Tested for in vivo inhibition of galactitol accumulation in the sciatic nerve of galactose-fed rats at the dose of 24.4 (mg/kg/day); format: functional; summary of the method: as §1
Rattus norvegicus [8] = test: Tested for in vivo inhibition of galactitol accumulation in the lens of galactose-fed rats at the dose of 24.4 (mg/kg/day); NS=Not significant; format: functional, organism-based; conditions: Lens of camera-type eye
Rattus norvegicus [9] = test: Tested for in vivo inhibition of galactitol accumulation in the lens of galactose-fed rats at the dose of 27.5 (mg/kg/day); format: functional, Lens of camera-type eye
Rattus norvegicus [10] = test: Tested for in vivo inhibition of galactitol accumulation in the sciatic nerve of galactose-fed rats at the dose of 27.5 (mg/kg/day); format: functional; summary of the method: as §1
Rattus norvegicus [11] = test: Tested for in vivo inhibition of galactitol accumulation in the sciatic nerve galactose-fed rats at the dose of 25.9 (mg/kg/day); format: functional; summary of the method: as §1
Rattus norvegicus [12] = test: Tested for in vivo inhibition of galactitol accumulation in the lens of galactose-fed rats at the dose of 25.9 (mg/kg/day); NS=Not significant; format: functional, organism-based; conditions: Lens of camera-type eye
Rattus norvegicus [13] = test: Tested for in vivo inhibition of galactitol accumulation in the lens of galactose-fed rats at the dose of 50.5 (mg/kg/day); format: functional, Lens of camera-type eye
Rattus norvegicus [14] = test: Tested for in vivo inhibition of galactitol accumulation in the sciatic nerve of galactose-fed rats at the dose of 50.5 (mg/kg/day); format: functional; summary of the method: as §2
Rattus norvegicus [15] = test: Tested for in vivo inhibition of galactitol accumulation in the sciatic nerve of galactose-fed rats at the dose of 1.1 (mg/kg/day); format: functional; summary of the method: as §1
Rattus norvegicus [16] = test: Tested for in vivo inhibition of galactitol accumulation in the lens of galactose-fed rats at the dose of 27.1 (mg/kg/day); format: functional, Lens of camera-type eye
Rattus norvegicus [17] = test: Tested for in vivo inhibition of galactitol accumulation in the lens of galactose-fed rats at the dose of 1.1 (mg/kg/day); NS=Not significant; format: functional, organism-based; conditions: Lens of camera-type eye
Rattus norvegicus [18] = test: Tested for in vivo inhibition of galactitol accumulation in the sciatic nerve of galactose-fed rats at the dose of 27.1 (mg/kg/day); format: functional; summary of the method: as §1
Rattus norvegicus [19] = test: Tested for in vivo inhibition of galactitol accumulation in the sciatic nerve of galactose-fed rats at the dose of 96.6 (mg/kg/day); format: functional; summary of the method: as §2
Rattus norvegicus [20] = test: Tested for in vivo inhibition of galactitol accumulation in the lens of galactose-fed rats at the dose of 48.8 (mg/kg/day); NS=Not significant; format: functional, organism-based; conditions: Lens of camera-type eye
Rattus norvegicus [21] = test: Tested for in vivo inhibition of galactitol accumulation in the lens of galactose-fed rats at the dose of 96.6 (mg/kg/day); NS=Not significant; format: functional, organism-based; conditions: Lens of camera-type eye
Summary of the method: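 Galactosemic rats were fed 20% galactose for 4 days, with the compound mixed into the diet. […] galactitol accumulation was measured, and activity is given as % inhibition at the stated daily dose (mg/kg/day). Values are mean ± SEM of six animals; p < 0.01 unless indicated. NS means no significant inhibition of polyol accumulation.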

Rattus norvegicus [22] = test: Tested for in vivo inhibition of galactitol accumulation in the sciatic nerve of galactose-fed rats at the dose of 48.8 (mg/kg/day); format: functional; summary of the method: as §2
Rattus norvegicus [23] = test: Tested for in vivo inhibition of galactitol accumulation in the sciatic nerve of galactose-fed rats at the dose of 9.8 (mg/kg/day); format: functional; summary of the method: as §2

**Q.** What does the source list for `CCN1C(=O)CC2(C1=O)C(=O)N(Cc1ccc(Br)cc1F)C(=O)c1ccccc12` (stereo unspecified)?
**A.** inhibition [1]: inactive; Inhibition (Rattus norvegicus [2]): 37%; Inhibition (Rattus norvegicus [3]): 65%

**Q.** Which results are given for `COC(=O)NC(=O)CC1C(=O)N(C)C(=O)c2ccc(F)cc21` (stereo unspecified)?
**A.** inhibition [1]: 71%; inhibition (Rattus norvegicus [4]): inactive; Inhibition (Rattus norvegicus [5]): 58%

**Q.** For `CN1C(=O)CC2(C1=O)C(=O)N(Cc1nc3cc(C(F)(F)F)ccc3s1)C(=O)c1ccccc12` (stereo unspecified), which inhibition [1] is on record?
**A.** inactive

**Q.** What about the Inhibition (Rattus norvegicus [6]) of the same compound?
**A.** 82%

**Q.** What does the source list for `COC(=O)NC(=O)CC1C(=O)N(C)C(=O)c2ccc(Br)cc21` (stereo unspecified)?
**A.** inhibition [1]: 82%; Inhibition (Rattus norvegicus [7]): 68%; inhibition (Rattus norvegicus [8]): inactive

**Q.** With `CN1C(=O)c2ccc(Br)cc2C2(CC(=O)N2)C1=O` (stereo unspecified) as the compound, how does the Inhibition (Rattus norvegicus [9]) read?
**A.** 36%

**Q.** What about the Inhibition (Rattus norvegicus [10]) of the same compound?
**A.** 54%

**Q.** For `COC(=O)NC(=O)CC1C(=O)N(Cc2ccc(Br)cc2F)C(=O)c2ccc(F)cc21` (stereo unspecified), which inhibition [1] is on record?
**A.** 55%

**Q.** What about the Inhibition (Rattus norvegicus [11]) of the same compound?
**A.** 78%

**Q.** And the inhibition (Rattus norvegicus [12])?
**A.** inactive

**Q.** How did the inhibition [1] turn out when `NN1C(=O)CC2(C1=O)C(=O)N(Cc1ccc(Br)cc1F)C(=O)c1ccc(F)cc12` (stereo unspecified) was run?
**A.** inactive

**Q.** And the Inhibition (Rattus norvegicus [13])?
**A.** 54%

**Q.** What about the Inhibition (Rattus norvegicus [14]) of the same compound?
**A.** 75%

**Q.** `CC(C)=NN1C(=O)CC2(C(=O)N(Cc3ccc(Br)cc3F)C(=O)c3ccc(F)cc32)C1=O` (stereo unspecified) was tested. Which inhibition [1] did it give?
**A.** inactive

**Q.** What about the Inhibition (Rattus norvegicus [15]) of the same compound?
**A.** 47%

**Q.** What about the Inhibition (Rattus norvegicus [16]) of the same compound?
**A.** 58%

**Q.** And the inhibition (Rattus norvegicus [17])?
**A.** inactive

**Q.** What about the Inhibition (Rattus norvegicus [18]) of the same compound?
**A.** 84%

**Q.** What does the source list for `COC(=O)NC(=O)CC1C(=O)N(Cc2nc3cc(C(F)(F)F)ccc3s2)C(=O)c2ccccc21` (stereo unspecified)?
**A.** inhibition [1]: 95%; Inhibition (Rattus norvegicus [19]): 73%; NS (Rattus norvegicus [20]): inactive; inhibition (Rattus norvegicus [21]): inactive; Inhibition (Rattus norvegicus [22]): 61%

**Q.** For `CN1C(=O)CC2(C1=O)C(=O)N(Cc1ccc(Cl)cc1)C(=O)c1ccccc12` (stereo unspecified), which inhibition [1] is on record?
**A.** inactive

**Q.** And the Inhibition (Rattus norvegicus [23])?
**A.** 35%
